Source: ChEMBL document CHEMBL3877264, “Quinolidene-rhodanine conjugates: Facile synthesis and biological evaluation” (Eur J Med Chem, 2017)
Converted amounts (≈) assume the structure as drawn.

Legend:
[1] = test system: Mycobacterium tuberculosis; test: Growth inhibition of Mycobacterium tuberculosis H37Ra ATCC 25177 at active stage at 0.78 ug/ml measured after 8 days by XTT dye based two fold dilution method relative to control; type: functional; conditions: H37Ra ATCC 25177, 192 h, read-out: GI
Procedure, shortened: (§1)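 MTB H37Ra was grown in Dubos medium, then exposed in Mycobacterium pheli minimal medium (pH 6.6) to compounds dissolved in DMSO. The assay ended on day 8 (active) or day 12 (dormant). Viable cells were measured by XTT reduction menadione assay at 470 nm, blank-corrected, relative to vehicle control. Triplicates were expressed as mean ± SD. MIC came from dose-response curves.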

[2] = test system: Mycobacterium tuberculosis; test: Growth inhibition of Mycobacterium tuberculosis H37Ra ATCC 25177 at active stage at 1.56 ug/ml measured after 8 days by XTT dye based two fold dilution method relative to control; type: functional; conditions: H37Ra ATCC 25177, 192 h, read-out: GI; procedure, shortened: as §1
[3] = test system: Mycobacterium tuberculosis; test: Growth inhibition of Mycobacterium bovis BCG ATCC 35743 at dormant stage at 0.78 ug/ml measured after 12 days by nitrate reductase dye based two fold dilution method relative to control; type: functional; conditions: BCG str. ATCC 35743, 288 h, read-out: GI
Procedure, shortened: (§2)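 M. bovis BCG was grown in Dubos medium and assayed in Mycobacterium pheli minimal medium (pH 6.6), with compounds from DMSO stocks. Incubation lasted 8 days for active and 12 days for dormant cultures. Viability was read by nitrate reductase at 540 nm against cell-free blanks, with vehicle set as 100% growth. Primary screen was at 30, 10 and 3 µg/ml, in triplicate, mean ± SD. MIC was taken from dose-response curves.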

[4] = test system: Bacillus subtilis; test: Antibacterial activity against Bacillus subtilis NCIM 2079 measured after 12 hrs; type: functional; conditions: NCIM 2079, 12 h
Procedure, shortened: (§3)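 Bacteria grown in LB at 37 °C and 180 rpm to OD 1. Compounds added to wells, then 0.1% inoculum of 1 OD culture (620 nm). Growth read as OD at 620 nm after 8 h for gram-negative and after 12 h for gram-positive strains.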

[5] = test system: Mycobacterium tuberculosis; test: Growth inhibition of Mycobacterium tuberculosis H37Ra ATCC 25177 at dormant stage at 0.78 ug/ml measured after 12 days by XTT dye based two fold dilution method relative to control; type: functional; conditions: H37Ra ATCC 25177, 288 h, read-out: GI; procedure, shortened: as §1
[6] = Cytotoxicity against primary HUVEC measured after 48 hrs by MTT assay; type: toxicity, cell-based; conditions: human
[7] = test system: Mycobacterium tuberculosis; test: Growth inhibition of Mycobacterium tuberculosis H37Ra ATCC 25177 at dormant stage at 100 ug/ml measured after 12 days by XTT dye based two fold dilution method relative to control; type: functional; conditions: H37Ra ATCC 25177, 288 h, read-out: GI; procedure, shortened: as §1
[8] = test system: Mycobacterium tuberculosis; test: Growth inhibition of Mycobacterium tuberculosis H37Ra ATCC 25177 at active stage at 25 ug/ml measured after 8 days by XTT dye based two fold dilution method relative to control; type: functional; conditions: H37Ra ATCC 25177, 192 h, read-out: GI; procedure, shortened: as §1
[9] = test system: Mycobacterium tuberculosis; test: Growth inhibition of Mycobacterium tuberculosis H37Ra ATCC 25177 at active stage at 6.25 ug/ml measured after 8 days by XTT dye based two fold dilution method relative to control; type: functional; conditions: H37Ra ATCC 25177, 192 h, read-out: GI; procedure, shortened: as §1
[10] = test system: Mycobacterium tuberculosis; test: Growth inhibition of Mycobacterium bovis BCG ATCC 35743 at active stage at 6.25 ug/ml measured after 8 days by nitrate reductase dye based two fold dilution method relative to control; type: functional; conditions: BCG str. ATCC 35743, 192 h, read-out: GI; procedure, shortened: as §2
[11] = test system: Mycobacterium tuberculosis; test: Growth inhibition of Mycobacterium bovis BCG ATCC 35743 at dormant stage measured after 12 days by nitrate reductase dye based two fold dilution method; type: functional; conditions: BCG str. ATCC 35743, 288 h; procedure, shortened: as §2
[12] = test system: Mycobacterium tuberculosis; test: Growth inhibition of Mycobacterium bovis BCG ATCC 35743 at dormant stage at 50 ug/ml measured after 12 days by nitrate reductase dye based two fold dilution method relative to control; type: functional; conditions: BCG str. ATCC 35743, 288 h, read-out: GI; procedure, shortened: as §2
[13] = test system: Mycobacterium tuberculosis; test: Growth inhibition of Mycobacterium bovis BCG ATCC 35743 at active stage at 1.56 ug/ml measured after 8 days by nitrate reductase dye based two fold dilution method relative to control; type: functional; conditions: BCG str. ATCC 35743, 192 h, read-out: GI; procedure, shortened: as §2
[14] = Cytotoxicity against human PANC1 cells assessed as growth inhibition at 100 ug/ml measured after 48 hrs by MTT assay relative to control; type: toxicity, cell-based, PANC-1; conditions: read-out: GI
[15] = Selectivity index, ratio of GI50 for human THP1 cells to MIC for Mycobacterium tuberculosis H37Ra ATCC 25177 at dormant stage; type: toxicity, cell-based, THP-1; conditions: read-out: Selectivity Index
Procedure, shortened: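 SI is the cell-line GI50 divided by the dormant-stage mycobacterial MIC. […] THP-1 macrophages were PMA-differentiated for 24 h.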

[16] = Antifungal activity against Cryptococcus neoformans NCIM 576 by standard agar method; type: functional
Procedure, shortened: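 MICs determined by standard agar method; DMSO as solvent control.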

[17] = test system: Mycobacterium tuberculosis; test: Growth inhibition of Mycobacterium tuberculosis H37Ra ATCC 25177 at active stage at 100 ug/ml measured after 8 days by XTT dye based two fold dilution method relative to control; type: functional; conditions: H37Ra ATCC 25177, 192 h, read-out: GI; procedure, shortened: as §1
[18] = test system: Mycobacterium tuberculosis; test: Growth inhibition of Mycobacterium bovis BCG ATCC 35743 at active stage at 3.13 ug/ml measured after 8 days by nitrate reductase dye based two fold dilution method relative to control; type: functional; conditions: BCG str. ATCC 35743, 192 h, read-out: GI; procedure, shortened: as §2
[19] = test system: Pseudomonas fluorescens; test: Growth inhibition of Pseudomonas fluorescens NCIM 2036 at 3 ug/ml measured after 8 hrs relative to control; type: functional; conditions: NCIM 2036, 8 h, read-out: GI; procedure, shortened: as §3
[20] = test system: Bacillus subtilis; test: Growth inhibition of Bacillus subtilis NCIM 2079 at 3 ug/ml measured after 12 hrs relative to control; type: functional; conditions: NCIM 2079, 12 h, read-out: GI; procedure, shortened: as §3

SMILES | inhibition of growth at 0.78 µg/mL [1] [%] | inhibition of growth at 1.56 µg/mL [2] [%] | inhibition of growth at 0.78 µg/mL [3] [%] | MIC [4] [µg/mL] | inhibition of growth at 0.78 µg/mL [5] [%] | GI50 at 48 h [6] [µg/mL] | inhibition of growth at 100 µg/mL [7] [%] | inhibition of growth at 25 µg/mL [8] [%] | inhibition of growth at 6.25 µg/mL [9] [%] | inhibition of growth at 6.25 µg/mL [10] [%] | IC50 [11] [µg/mL] | IC90 [11] [µg/mL] | inhibition of growth at 50 µg/mL [12] [%] | inhibition of growth at 1.56 µg/mL [13] [%] | inhibition at 48 h, 100 ug/ml [14] [%] | selectivity ratio [15] | MIC [16] [µg/mL] | inhibition of growth at 100 µg/mL [17] [%] | inhibition of growth at 3 µg/mL [19] [%] | inhibition of growth at 3 µg/mL [20] [%] | other results
O=C1NC(=S)S/C1=C\c1cc2cc(F)ccc2nc1Cl | 9.07 | 31.9 | -38.3 | > 30 | -24.1 | > 100 | 97.3 | 101 | 96.2 | 99.5 | 3.9 (≈ 12 µM) | 5.2 (≈ 16 µM) | 100 | -13.2 | 37.5 | 5.6 | 25 (≈ 77 µM) | 101 | 29.3 | -6.11 | inhibition of growth at 3.13 µg/mL [18]: 71.3%
Cc1cccc2cc(/C=C3\SC(=S)NC3=O)c(Cl)nc12 | 20.1 | 29.6 | -16.3 | > 30 | -16.1 | > 100 | 104 | 105 | 48.4 | 87.8 | 5.1 (≈ 15.9 µM) | 9.5 (≈ 29.6 µM) | 100 | -33.4 | 30.9 | 7.8 | 100 (≈ 312 µM) | 113 | 16.9 | 3.54 | inhibition of growth at 3.13 µg/mL [18]: -17.7%
O=C1NC(=S)S/C1=C\c1cc2cc(Cl)ccc2nc1Cl | 24.1 | 23.3 | -9.1 | 9.33 (≈ 27.3 µM) | -27.1 | > 100 | 85.4 | 100 | 102 | 100 | 1.3 (≈ 3.81 µM) | 2.2 (≈ 6.45 µM) | 101 | 86.2 | 25.2 | 15.6 | 100 (≈ 293 µM) | 92.7 | 95.6 | 62.8 | inhibition of growth at 3.13 µg/mL [18]: 98.9%
CCOc1ccc2nc(Cl)c(/C=C3\SC(=S)NC3=O)cc2c1 | -4.44 | 28.7 | -57 | 28.4 (≈ 80.9 µM) | -39.5 | > 100 | 105 | 106 | 104 | 101 | 1.1 (≈ 3.14 µM) | 1.9 (≈ 5.42 µM) | 99.6 | 93.4 | 30.1 | 28.6 | 50 (≈ 143 µM) | 111 | 50.2 | -34 | inhibition of growth at 3.13 µg/mL [18]: 99.4%
Cc1cccc2cc(/C=C3\SC(=S)N(CC(=O)O)C3=O)c(Cl)nc12 | -16 | -2.86 | – | > 30 | -43.4 | > 100 | 100 | 93.4 | 12.9 | – | > 30 | > 30 | – | – | 5.9 | 5 | 150 (≈ 396 µM) | 98.5 | 11.2 | -3.67 | –
O=C(O)CN1C(=O)/C(=C/c2cc3cc(F)ccc3nc2Cl)SC1=S | -48.2 | -22.9 | 98.5 | > 30 | -24 | > 100 | 119 | 10.4 | 11.3 | – | > 30 | > 30 | 99.8 | – | 20.8 | – | 25 (≈ 65.3 µM) | 100 | 6.76 | -1.39 | –
COc1ccc2cc(/C=C3\SC(=S)NC3=O)c(Cl)nc2c1 | 16.8 | -6.28 | -50.5 | > 30 | -29.8 | > 100 | 85.2 | 109 | 43.8 | 96.6 | – | – | 100 | -36.6 | 29.8 | – | 50 (≈ 148 µM) | 96.4 | 0.629 | -4.12 | inhibition of growth at 3.13 µg/mL [18]: 91.5%
